{"source": "paper PMC9435035", "about": "(ACS Omega, 2022)", "key": {"[1]": {"molecular_target": "α-glucosidase (Saccharomyces cerevisiae, UniProt P53341)", "sequence (P53341 whole entry)": "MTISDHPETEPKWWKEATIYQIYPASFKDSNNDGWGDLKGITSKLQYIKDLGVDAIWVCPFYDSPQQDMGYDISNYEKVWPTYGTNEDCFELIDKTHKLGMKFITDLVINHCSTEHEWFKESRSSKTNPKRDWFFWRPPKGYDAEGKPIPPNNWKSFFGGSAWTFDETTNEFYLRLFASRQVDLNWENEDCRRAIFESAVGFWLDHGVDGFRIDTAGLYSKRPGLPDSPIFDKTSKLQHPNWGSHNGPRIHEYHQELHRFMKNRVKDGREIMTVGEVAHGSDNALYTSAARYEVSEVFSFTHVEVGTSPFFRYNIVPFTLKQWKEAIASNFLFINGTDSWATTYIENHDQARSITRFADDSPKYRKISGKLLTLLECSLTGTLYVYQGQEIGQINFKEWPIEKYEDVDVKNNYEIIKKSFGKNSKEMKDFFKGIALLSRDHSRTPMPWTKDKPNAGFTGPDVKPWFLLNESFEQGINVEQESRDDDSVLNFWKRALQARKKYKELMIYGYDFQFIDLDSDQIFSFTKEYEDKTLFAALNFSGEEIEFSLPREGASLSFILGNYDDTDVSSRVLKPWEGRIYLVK", "test": "α-glucosidase inhibitory activity", "assay_type": "biochemical", "details": "read-out: glucosidase inhibition IC50 ± SEM; mean ± SEM"}, "[2]": {"test_system": "Balb/C mice", "test": "acute toxicity study in mice", "assay_type": "in vivo", "procedure,_shortened": "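Two-phase modified Lorke protocol in Balb/C mice (20–25 g), four per group. Phase 1: control given Tween-80 (2%); other groups received oral test compound at 100, 500 or 1000 mg/kg. Phase 2: oral doses of 1250, 1500 and 2000 mg/kg. Animals observed for the first 24 h, then daily for 2 weeks for diarrhea, convulsions, lethargy, sleeping, salivation and tremors, with mortality monitored.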"}, "[3]": {"test_system": "overnight fasted normal rats", "test": "oral glucose tolerance test", "assay_type": "in vivo, Wistar albino rats", "details": "OGTT, glucose 3 g/kg oral"}, "[4]": {"test_system": "streptozotocin-induced diabetic Wistar rats", "test": "antidiabetic activity: blood glucose in STZ-induced diabetes", "assay_type": "in vivo, Wistar albino rats", "procedure,_shortened": "(§1)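 Male Wistar albino rats (170–200 g, 8–10 weeks), fasted overnight, given STZ 50 mg/kg i.p. in 0.1 M citrate buffer, then 10% glucose for 3 days. Tail-vein glucose by glucometer at 72 h; >250 mg/dL counted as diabetic. Body weight and blood glucose on days 1, 7, 14, 21 and 28. Means ± SEM, one-way ANOVA with Dunnett's test.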"}, "[5]": {"test": "body weight of STZ-induced diabetic rats", "assay_type": "in vivo, Wistar albino rats", "details": "for body weight, day 1: day 1, in g (unit assumed); for body weight, day 7: day 7, in g (unit assumed); for body weight, day 14: day 14, in g (unit assumed); for body weight, day 21: day 21, in g (unit assumed); for body weight, day 28: day 28, in g (unit assumed)", "procedure,_shortened": "as §1"}, "[6]": {"test_system": "streptozotocin-induced diabetic Wistar rats", "test": "lipid profile in streptozotocin-induced diabetes", "assay_type": "in vivo, Wistar albino rats", "details": "STZ-diabetic rats", "procedure,_shortened": "(§2)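 STZ-diabetic Wistar rats (n = 8 per group) received test compound at 10 or 20 mg/kg p.o., or glibenclamide 500 μg/kg p.o., once daily for 28 days; controls received vehicle. On day 28, rats were anesthetised with pentobarbital sodium (35 mg/kg) and blood was drawn by cardiac puncture. Serum ALP, SGPT, SGOT, LDL, HDL, TG, total cholesterol, creatinine and insulin were measured. Means ± SEM, one-way ANOVA with Dunnett's test.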"}, "[7]": {"test_system": "streptozotocin-induced diabetic Wistar rats", "test": "serum profile", "assay_type": "in vivo, Wistar albino rats", "details": "STZ-diabetic rats; for (ALP) IU / (SGOT) IU / (SGPT) IU: serum", "procedure,_shortened": "as §2"}}, "data": [{"substance": "2-(4-(Benzyloxy)-3-methoxyphenyl)-4-(p-tolyl)-2,3-dihydrobenzo[b][1,5]thiazepine [12B]", "values": [{"measurement": "IC50", "setting": "[1]", "result": "3.79 ± 0.22", "unit": "µM"}, {"measurement": "mortality", "setting": "[2]; maximum oral dose of 2000 mg/kg (b.w.)", "result": "no mortality"}, {"measurement": "toxic effects (diarrhea, convulsions, lethargy, sleeping, salivation, tremor)", "setting": "[2]; oral up to 2000 mg/kg, observed daily for 2 weeks", "result": "no toxic effects"}, {"measurement": "blood glucose level, 0 min", "setting": "[3]; dose 10 mg/kg", "result": "101.67 ± 4.55", "unit": "mg/dL"}, {"measurement": "blood glucose level, 30 min", "setting": "[3]; dose 10 mg/kg", "result": "121.63 ± 4.56", "unit": "mg/dL"}, {"measurement": "blood glucose level, 60 min", "setting": "[3]; dose 10 mg/kg", "result": "122.02 ± 4.66", "unit": "mg/dL"}, {"measurement": "blood glucose level, 90 min", "setting": "[3]; dose 10 mg/kg", "result": "115.31 ± 4.61", "unit": "mg/dL"}, {"measurement": "blood glucose level, 120 min", "setting": "[3]; dose 10 mg/kg", "result": "114.19 ± 4.61", "unit": "mg/dL"}, {"measurement": "blood glucose level, 0 min", "setting": "[3]; dose 20 mg/kg", "result": "105.59 ± 4.61", "unit": "mg/dL"}, {"measurement": "blood glucose level, 30 min", "setting": "[3]; dose 20 mg/kg", "result": "117.38 ± 4.01", "unit": "mg/dL"}, {"measurement": "blood glucose level, 60 min", "setting": "[3]; dose 20 mg/kg", "result": "117.61 ± 4.60", "unit": "mg/dL"}, {"measurement": "blood glucose level, 90 min", "setting": "[3]; dose 20 mg/kg", "result": "110.71 ± 4.91", "unit": "mg/dL"}, {"measurement": "blood glucose level, 120 min", "setting": "[3]; dose 20 mg/kg", "result": "111.21 ± 4.31", "unit": "mg/dL"}, {"measurement": "blood glucose level, day 1", "setting": "[4]; 10 mg/kg p.o. once daily", "result": "371.67 ± 4.66", "unit": "mg/dL"}, {"measurement": "blood glucose level, day 7", "setting": "[4]; 10 mg/kg p.o. once daily", "result": "301.41 ± 4.56", "unit": "mg/dL"}, {"measurement": "blood glucose level, day 14", "setting": "[4]; 10 mg/kg p.o. once daily", "result": "209.60 ± 4.22", "unit": "mg/dL"}, {"measurement": "blood glucose level, day 21", "setting": "[4]; 10 mg/kg p.o. once daily", "result": "152.56 ± 4.71", "unit": "mg/dL"}, {"measurement": "blood glucose level, day 28", "setting": "[4]; 10 mg/kg p.o. once daily, day 28, 10 mg/kg", "result": "138.92 ± 4.67", "unit": "mg/dL"}, {"measurement": "blood glucose level, day 1", "setting": "[4]; 20 mg/kg p.o. once daily", "result": "369.56 ± 4.56", "unit": "mg/dL"}, {"measurement": "blood glucose level, day 7", "setting": "[4]; 20 mg/kg p.o. once daily", "result": "237.11 ± 4.39", "unit": "mg/dL"}, {"measurement": "blood glucose level, day 14", "setting": "[4]; 20 mg/kg p.o. once daily", "result": "167.49 ± 5.02", "unit": "mg/dL"}, {"measurement": "blood glucose level, day 21", "setting": "[4]; 20 mg/kg p.o. once daily", "result": "131.69 ± 4.77", "unit": "mg/dL"}, {"measurement": "blood glucose level, day 28", "setting": "[4]; 20 mg/kg p.o. once daily, day 28, 20 mg/kg", "result": "114.74 ± 5.09", "unit": "mg/dL"}, {"measurement": "body weight, day 1", "setting": "[5]; 10 mg/kg", "result": "187.5 ± 4.39"}, {"measurement": "body weight, day 7", "setting": "[5]; 10 mg/kg", "result": "185.1 ± 4.71"}, {"measurement": "body weight, day 14", "setting": "[5]; 10 mg/kg", "result": "184.5 ± 4.06"}, {"measurement": "body weight, day 21", "setting": "[5]; 10 mg/kg", "result": "187.0 ± 4.39"}, {"measurement": "body weight, day 28", "setting": "[5]; 10 mg/kg", "result": "173.9 ± 4.28"}, {"measurement": "body weight, day 1", "setting": "[5]; 20 mg/kg", "result": "189.7 ± 4.08"}, {"measurement": "body weight, day 7", "setting": "[5]; 20 mg/kg", "result": "184.7 ± 4.66"}, {"measurement": "body weight, day 14", "setting": "[5]; 20 mg/kg", "result": "187.1 ± 4.11"}, {"measurement": "body weight, day 21", "setting": "[5]; 20 mg/kg", "result": "189.3 ± 4.60"}, {"measurement": "body weight, day 28", "setting": "[5]; 20 mg/kg", "result": "175.3 ± 5.01"}, {"measurement": "HDL", "setting": "[6]; 10 mg/kg for 28 days", "result": "45.91 ± 2.70", "unit": "mg/dL"}, {"measurement": "TG", "setting": "[6]; 10 mg/kg for 28 days", "result": "149.81 ± 4.60", "unit": "mg/dL"}, {"measurement": "LDL", "setting": "[6]; 10 mg/kg for 28 days, 10 mg/kg", "result": "134.89 ± 4.33", "unit": "mg/dL"}, {"measurement": "total CH", "setting": "[6]; 10 mg/kg for 28 days, 10 mg/kg", "result": "152.11 ± 4.11", "unit": "mg/dL"}, {"measurement": "HDL", "setting": "[6]; 20 mg/kg for 28 days", "result": "53.24 ± 2.08", "unit": "mg/dL"}, {"measurement": "TG", "setting": "[6]; 20 mg/kg for 28 days", "result": "117.97 ± 4.01", "unit": "mg/dL"}, {"measurement": "LDL", "setting": "[6]; 20 mg/kg for 28 days, 20 mg/kg", "result": "113.71 ± 4.16", "unit": "mg/dL"}, {"measurement": "total CH", "setting": "[6]; 20 mg/kg for 28 days, 20 mg/kg", "result": "136.03 ± 4.39", "unit": "mg/dL"}, {"measurement": "insulin level", "setting": "[7]; 10 mg/kg for 28 days", "result": "0.651 ± 0.34", "unit": "ng/mL"}, {"measurement": "serum creatinine", "setting": "[7]; 10 mg/kg for 28 days", "result": "0.90 ± 0.30", "unit": "mg/dL"}, {"measurement": "(ALP) IU", "setting": "[7]; 10 mg/kg for 28 days", "result": "215.19 ± 4.10", "unit": "IU"}, {"measurement": "(SGOT) IU", "setting": "[7]; 10 mg/kg for 28 days", "result": "26.01 ± 2.01", "unit": "IU"}, {"measurement": "(SGPT) IU", "setting": "[7]; 10 mg/kg for 28 days", "result": "26.53 ± 2.38", "unit": "IU"}, {"measurement": "insulin level", "setting": "[7]; 20 mg/kg for 28 days", "result": "0.660 ± 0.30", "unit": "ng/mL"}, {"measurement": "serum creatinine", "setting": "[7]; 20 mg/kg for 28 days", "result": "0.80 ± 0.38", "unit": "mg/dL"}, {"measurement": "(ALP) IU", "setting": "[7]; 20 mg/kg for 28 days", "result": "205.93 ± 4.67", "unit": "IU"}, {"measurement": "(SGOT) IU", "setting": "[7]; 20 mg/kg for 28 days", "result": "22.91 ± 2.87", "unit": "IU"}, {"measurement": "(SGPT) IU", "setting": "[7]; 20 mg/kg for 28 days", "result": "23.35 ± 2.54", "unit": "IU"}]}]}
